Data reported in ChEMBL document CHEMBL1671716, “Antimicrobial susceptibility patterns for recent clinical isolates of anaerobic bacteria in South Korea” (2010).

Legend:
Anaerococcus prevotii [1] = test: Antimicrobial activity against Anaerococcus prevotii assessed as percent susceptible isolates after 48 hrs by agar dilution method; format: functional
Bacteroides fragilis [2] = test: Antimicrobial activity against Bacteroides fragilis after 48 hrs by agar dilution method; format: functional
Method in brief: (§1)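 MICs on clinical anaerobe isolates by the CLSI agar dilution method. Inoculum of 10^5 CFU applied with a Steers replicator. Plates incubated 48 h at 37°C in an anaerobic chamber.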

Actinomyces naeslundii [3] = test: Antimicrobial activity against Actinomyces naeslundii assessed as percent resistant isolates after 48 hrs by agar dilution method; format: functional
Method in brief: (§2)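 CLSI agar dilution on recent Korean clinical anaerobe isolates. Inoculum 10^5 CFU per spot by replicator. Plates incubated in an anaerobic chamber at 37°C for 48 h. For piperacillin plus tazobactam, tazobactam was held constant at 4 μg/ml. Resistance and susceptibility rates derived from MICs.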

Schaalia odontolytica [4] = test: Antimicrobial activity against Actinomyces odontolyticus after 48 hrs by agar dilution method; format: functional; method in brief: as §1
[5] = tested on: Peptoniphilus asaccharolyticus; test: Antimicrobial activity against Peptoniphilus asaccharolyticus assessed as percent susceptible isolates after 48 hrs by agar dilution method; format: functional
Method in brief: (§3)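 CLSI agar dilution (M11-A7); inoculum 10^5 CFU applied by replicator; plates incubated anaerobically 48 h at 37°C. For piperacillin-tazobactam, tazobactam held constant at 4 μg/ml.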

Bacteroides caccae [6] = test: Antimicrobial activity against Bacteroides caccae assessed as percent susceptible isolates after 48 hrs by agar dilution method; format: functional
[7] = tested on: Bifidobacterium adolescentis; test: Antimicrobial activity against Bifidobacterium adolescentis assessed as percent resistant isolates after 48 hrs by agar dilution method; format: functional; method in brief: as §2
[8] = tested on: Bifidobacterium adolescentis; test: Antimicrobial activity against Bifidobacterium adolescentis assessed as percent susceptible isolates after 48 hrs by agar dilution method; format: functional
Bacteroides fragilis [9] = test: Antimicrobial activity against Bacteroides fragilis assessed as percent susceptible isolates after 48 hrs by agar dilution method; format: functional
[10] = tested on: Parabacteroides distasonis; test: Antimicrobial activity against Bacteroides distasonis after 48 hrs by agar dilution method; format: functional; method in brief: as §1
Actinomyces israelii [11] = test: Antimicrobial activity against Actinomyces israelii assessed as percent resistant isolates after 48 hrs by agar dilution method; format: functional; method in brief: as §2
Prevotella intermedia [12] = test: Antimicrobial activity against Prevotella intermedia after 48 hrs by agar dilution method; format: functional; method in brief: as §3
Eubacterium sp. [13] = test: Antimicrobial activity against Eubacterium sp. assessed as percent resistant isolates after 48 hrs by agar dilution method; format: functional; method in brief: as §2
Bifidobacterium sp. [14] = test: Antimicrobial activity against Bifidobacterium sp. after 48 hrs by agar dilution method; format: functional; method in brief: as §1
Clostridioides difficile [15] = test: Antimicrobial activity against Clostridium difficile assessed as percent resistant isolates after 48 hrs by agar dilution method; format: functional
Bifidobacterium sp. [16] = test: Antimicrobial activity against Bifidobacterium sp. assessed as percent susceptible isolates after 48 hrs by agar dilution method; format: functional; method in brief: as §3
Schaalia odontolytica [17] = test: Antimicrobial activity against Actinomyces odontolyticus assessed as percent resistant isolates after 48 hrs by agar dilution method; format: functional; method in brief: as §2
Schaalia meyeri = test: Antimicrobial activity against Actinomyces meyeri after 48 hrs by agar dilution method; format: functional; method in brief: as §1
Prevotella buccae [18] = test: Antimicrobial activity against Prevotella buccae assessed as percent resistant isolates after 48 hrs by agar dilution method; format: functional, Segatella buccae; method in brief: as §2
Fusobacterium necrogenes = test: Antimicrobial activity against Fusobacterium necrogenes after 48 hrs by agar dilution method; format: functional; method in brief: as §3
[19] = tested on: Peptostreptococcus anaerobius; test: Antimicrobial activity against Peptostreptococcus anaerobius assessed as percent susceptible isolates after 48 hrs by agar dilution method; format: functional; method in brief: as §2
Actinomyces israelii [20] = test: Antimicrobial activity against Actinomyces israelii after 48 hrs by agar dilution method; format: functional; method in brief: as §1
Prevotella intermedia [21] = test: Antimicrobial activity against Prevotella intermedia assessed as percent resistant isolates after 48 hrs by agar dilution method; format: functional; method in brief: as §2
Clostridioides difficile [22] = test: Antimicrobial activity against Clostridium difficile assessed as percent susceptible isolates after 48 hrs by agar dilution method; format: functional
Bacteroides ovatus = test: Antimicrobial activity against Bacteroides ovatus assessed as percent resistant isolates after 48 hrs by agar dilution method; format: functional; method in brief: as §2
Phocaeicola vulgatus [23] = test: Antimicrobial activity against Bacteroides vulgatus after 48 hrs by agar dilution method; format: functional; method in brief: as §1
Phocaeicola vulgatus [24] = test: Antimicrobial activity against Bacteroides vulgatus assessed as percent susceptible isolates after 48 hrs by agar dilution method; format: functional
Phocaeicola vulgatus [25] = test: Antimicrobial activity against Bacteroides vulgatus assessed as percent resistant isolates after 48 hrs by agar dilution method; format: functional; method in brief: as §2
[26] = tested on: Parabacteroides distasonis; test: Antimicrobial activity against Bacteroides distasonis assessed as percent susceptible isolates after 48 hrs by agar dilution method; format: functional
Hoylesella oralis [27] = test: Antimicrobial activity against Prevotella oralis assessed as percent susceptible isolates after 48 hrs by agar dilution method; format: functional
Method in brief: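 CLSI agar dilution MIC testing of clinical isolates. 10^5 CFU spotted by replicator, plates incubated 48 h at 37°C in an anaerobic chamber. Susceptibility rates derived from the MICs.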

Bacteroides caccae [28] = test: Antimicrobial activity against Bacteroides caccae assessed as percent resistant isolates after 48 hrs by agar dilution method; format: functional; method in brief: as §2
Finegoldia magna [29] = test: Antimicrobial activity against Finegoldia magna after 48 hrs by agar dilution method; format: functional; method in brief: as §3
[30] = tested on: Bifidobacterium adolescentis; test: Antimicrobial activity against Bifidobacterium adolescentis after 48 hrs by agar dilution method; format: functional; method in brief: as §1
[31] = tested on: Parabacteroides distasonis; test: Antimicrobial activity against Bacteroides distasonis assessed as percent resistant isolates after 48 hrs by agar dilution method; format: functional; method in brief: as §2
Prevotella buccae [32] = test: Antimicrobial activity against Prevotella buccae assessed as percent susceptible isolates after 48 hrs by agar dilution method; format: functional, Segatella buccae; method in brief: as §3
[33] = tested on: Peptostreptococcus anaerobius; test: Antimicrobial activity against Peptostreptococcus anaerobius after 48 hrs by agar dilution method; format: functional; method in brief: as §3
Actinomyces naeslundii [34] = test: Antimicrobial activity against Actinomyces naeslundii after 48 hrs by agar dilution method; format: functional; method in brief: as §1
Finegoldia magna [35] = test: Antimicrobial activity against Finegoldia magna assessed as percent resistant isolates after 48 hrs by agar dilution method; format: functional; method in brief: as §2
Anaerococcus prevotii [36] = test: Antimicrobial activity against Anaerococcus prevotii assessed as percent resistant isolates after 48 hrs by agar dilution method; format: functional; method in brief: as §2
Parvimonas micra = test: Antimicrobial activity against Peptostreptococcus micros after 48 hrs by agar dilution method; format: functional; method in brief: as §3
Bifidobacterium sp. [37] = test: Antimicrobial activity against Bifidobacterium sp. assessed as percent resistant isolates after 48 hrs by agar dilution method; format: functional; method in brief: as §2
Prevotella bivia = test: Antimicrobial activity against Prevotella bivia after 48 hrs by agar dilution method; format: functional; method in brief: as §3
Bacteroides caccae [38] = test: Antimicrobial activity against Bacteroides caccae after 48 hrs by agar dilution method; format: functional; method in brief: as §1
Fusobacterium nucleatum = test: Antimicrobial activity against Fusobacterium nucleatum after 48 hrs by agar dilution method; format: functional; method in brief: as §3
Finegoldia magna [39] = test: Antimicrobial activity against Finegoldia magna assessed as percent susceptible isolates after 48 hrs by agar dilution method; format: functional; method in brief: as §3
Hoylesella oralis [40] = test: Antimicrobial activity against Prevotella oralis assessed as percent resistant isolates after 48 hrs by agar dilution method; format: functional; method in brief: as §2
Anaerococcus prevotii [41] = test: Antimicrobial activity against Anaerococcus prevotii after 48 hrs by agar dilution method; format: functional; method in brief: as §1
Eubacterium sp. [42] = test: Antimicrobial activity against Eubacterium sp. assessed as percent susceptible isolates after 48 hrs by agar dilution method; format: functional; method in brief: as §3

CCN1CCN(C(=O)N[C@@H](C(=O)N[C@@H]2C(=O)N3[C@@H]2SC(C)(C)[C@@H]3C(=O)O)c2ccccc2)C(=O)C1=O [PIPERACILLIN]
> 256 µg/mL: MIC90 (Bacteroides fragilis [2]) | MIC90 [10] | MIC90 (Phocaeicola vulgatus [23]) | MIC90 (Bacteroides caccae [38])
0.06 µg/mL: MIC (Fusobacterium necrogenes) | MIC (Fusobacterium nucleatum)
16 µg/mL: MIC90 (Prevotella intermedia [12]) | MIC90 [33] | MIC90 (Parvimonas micra) | MIC50 (Prevotella bivia)
67%: Activity (Bacteroides fragilis [9])
78%: Activity (Hoylesella oralis [27]) | Activity (Prevotella buccae [32])
≤ 0.06 µg/mL: MIC50 (Finegoldia magna [29])
1 µg/mL: MIC50 (Schaalia odontolytica [4]) | MIC50 (Bifidobacterium sp. [14]) | MIC50 (Schaalia meyeri) | MIC50 (Actinomyces israelii [20]) | MIC50 [30] | MIC50 (Actinomyces naeslundii [34])
100%: Activity (Anaerococcus prevotii [1]) | Activity [5] | Activity [19] | Activity (Clostridioides difficile [22]) | Activity (Finegoldia magna [39])
8 µg/mL: MIC50 (Bacteroides fragilis [2]) | MIC90 (Schaalia odontolytica [4]) | MIC50 (Prevotella intermedia [12]) | MIC90 (Bifidobacterium sp. [14]) | MIC90 (Schaalia meyeri) | MIC90 (Actinomyces israelii [20]) | MIC90 [30] | MIC90 (Actinomyces naeslundii [34])
0.125 µg/mL: MIC90 (Finegoldia magna [29]) | MIC50 (Anaerococcus prevotii [41])
0%: Activity (Actinomyces naeslundii [3]) | Activity [7] | Activity (Actinomyces israelii [11]) | Activity (Eubacterium sp. [13]) | Activity (Clostridioides difficile [15]) | Activity (Schaalia odontolytica [17]) | Activity (Prevotella intermedia [21]) | Activity (Finegoldia magna [35]) | Activity (Anaerococcus prevotii [36]) | Activity (Bifidobacterium sp. [37])
128 µg/mL: MIC50 [10] | MIC50 (Phocaeicola vulgatus [23]) | MIC90 (Prevotella bivia) | MIC50 (Bacteroides caccae [38])
42%: Activity (Bacteroides caccae [6]) | Activity (Phocaeicola vulgatus [24]) | Activity [26]
0.25 µg/mL: MIC50 [33] | MIC50 (Parvimonas micra) | MIC90 (Anaerococcus prevotii [41])
92%: Activity [8] | Activity (Bifidobacterium sp. [16]) | Activity (Eubacterium sp. [42])
11%: Activity (Prevotella buccae [18]) | Activity (Hoylesella oralis [40])
51%: Activity (Bacteroides ovatus) | Activity (Phocaeicola vulgatus [25]) | Activity (Bacteroides caccae [28]) | Activity [31]
